PAFAH1B2 inh: PAFAH1B2 enzyme inhibitors, primary screen, biochemical, fluorescence polarization, human. Platelet-activating factor acetylhydrolase IB subunit alpha2 (Homo sapiens), P68402. inhibition, % at 3.39 µM. AID 492953, 2010. recombinant PAFAH1B2, FP-rhodamine activity probe. 1.2% of 340,000 active;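 active means inhibition above the mean of all tested compounds plus 3 SD, cut at about 24% in these data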;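 further: 0% = enzyme with DMSO and 100% = wells lacking PAFAH1B2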
Target sequence (P68402 whole entry, looked up): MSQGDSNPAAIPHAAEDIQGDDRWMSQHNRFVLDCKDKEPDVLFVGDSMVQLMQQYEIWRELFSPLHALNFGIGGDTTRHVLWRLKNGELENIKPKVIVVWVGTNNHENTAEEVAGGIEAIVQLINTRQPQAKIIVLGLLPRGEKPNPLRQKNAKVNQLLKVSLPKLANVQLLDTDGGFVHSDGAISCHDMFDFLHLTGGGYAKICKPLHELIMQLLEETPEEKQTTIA
RBBP9 inhibitor: human RBBP9 inhibitors, primary screen, biochemical, fluorescence polarization, FP-Rh probe, HTS | Serine hydrolase RBBP9 (Homo sapiens), O75884 | recombinant RBBP9 | inhibition, % at 7.94 µM | 0.2% of 220,000 active | AID 1515, 2009;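 active means inhibition above the campaign mean of all tested compounds plus 3 SD, cut at about 14% in these data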;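 further: plate controls were DMSO wells with RBBP9 for no effect and wells lacking RBBP9 protein for full effect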
Target sequence (O75884 whole entry, looked up): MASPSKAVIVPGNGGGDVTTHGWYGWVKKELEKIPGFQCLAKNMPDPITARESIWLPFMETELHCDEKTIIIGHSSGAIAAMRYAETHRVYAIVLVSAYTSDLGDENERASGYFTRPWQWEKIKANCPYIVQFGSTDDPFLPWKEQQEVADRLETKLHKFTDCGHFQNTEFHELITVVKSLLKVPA
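Measured by – fluorescence polarization · Test system – RBBP9 protein · Input – 2.5 µM RBBP9 dispensing solution, before mixing · Measure – percent inhibition from mP, scaled between DMSO and no-protein wells · Benchmarks – DMSO-treated enzyme wells and wells lacking RBBP9 · Times – preincubation 30 min plus labeling 45 min at 25 °C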
PAFAH1B3 FP inh: PAFAH1B3 enzyme inhibitors, primary screen, biochemical, fluorescence polarization, human | 0.28% of 340,000 active | AID 492972, 2010 | recombinant PAFAH1B3, FP-rhodamine probe | Platelet-activating factor acetylhydrolase IB subunit alpha1 (Homo sapiens), Q15102 | inhibition, % at 3.39 µM;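 active means inhibition above the screen-wide average of all tested compounds plus 3 SD, cut at about 25% in these data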;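 further: 0% = enzyme with DMSO only and 100% = wells lacking PAFAH1B3 protein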
Target sequence (Q15102 whole entry, looked up): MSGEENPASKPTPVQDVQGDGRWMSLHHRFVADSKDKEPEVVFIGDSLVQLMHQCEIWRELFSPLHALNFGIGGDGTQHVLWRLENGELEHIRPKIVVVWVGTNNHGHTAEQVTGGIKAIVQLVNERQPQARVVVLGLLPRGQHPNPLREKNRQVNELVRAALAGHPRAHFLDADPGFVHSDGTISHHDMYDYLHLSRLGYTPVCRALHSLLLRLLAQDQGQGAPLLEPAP
PAFAH2 FP inh: PAFAH2 enzyme inhibitors, primary screen, biochemical, fluorescence polarization, human; Platelet-activating factor acetylhydrolase 2, cytoplasmic (Homo sapiens), Q99487; 0.99% of 340,000 active; recombinant PAFAH2, FP-rhodamine activity probe; AID 492956, 2010; inhibition, % at 3.39 µM;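 active means inhibition above the mean over all tested compounds plus 3 SD, cut at about 30% in these data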;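 further: inhibitors block probe labeling of enzyme so polarization drops; 0% = enzyme with DMSO and 100% = wells lacking PAFAH2 protein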
pPAFAH FP inh: pPAFAH enzyme inhibitors, primary screen, biochemical, fluorescence polarization, human; recombinant pPAFAH, FP-rhodamine probe fluorescence polarization; AID 463082, 2010; Platelet-activating factor acetylhydrolase (Homo sapiens), Q13093; 1.5% of 330,000 active; inhibition, % at 3.39 µM;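 active means inhibition above the mean inhibition across the screen plus 3 SD, cut at about 25% in these data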;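 further: inhibitors block binding of the rhodamine activity-based probe so polarization drops; 0% = enzyme with DMSO and 100% = wells lacking pPAFAH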
* hit, by the source's call. Only some compounds are listed: those with a hit (about 2.7% of all), similar ones and a draw of the others.

For c1coc(C2Nc3cccc4cccc(c34)N2)c1 the results were RBBP9 inhibitor 2 and pPAFAH FP inh 26*.
`O=S(=O)(c1ccc(Cl)cc1)c1cc(O)ccc1O` gave PAFAH1B2 inh 26*, PAFAH1B3 FP inh 6, PAFAH2 FP inh 3 and pPAFAH FP inh 6.
COc1cc(C(c2c(C(=O)O)[nH]c3ccccc23)c2c(C(=O)O)[nH]c3ccccc23)ccc1OCc1ccccc1 was read as PAFAH1B2 inh 57*, PAFAH1B3 FP inh 8, PAFAH2 FP inh 26 and pPAFAH FP inh 18.
Cc1ccc(NS(=O)(=O)c2ccc3[nH]c(=O)[nH]c3c2)c(C)c1 was read as PAFAH1B2 inh -5, RBBP9 inhibitor 1, PAFAH1B3 FP inh -2, PAFAH2 FP inh -5 and pPAFAH FP inh 28*.
O=C(CCl)N1c2ccccc2Oc2ccc3ccccc3c21 was read as PAFAH1B2 inh 24, PAFAH1B3 FP inh 30* and PAFAH2 FP inh 30*.
For CN(CC(=O)Nc1ccc(F)cc1)C(=O)COC(=O)/C=C/c1cccs1 the results were PAFAH1B2 inh 4, PAFAH1B3 FP inh -3, PAFAH2 FP inh 6 and pPAFAH FP inh 2.
`NS(=O)(=O)c1ccc(Nc2nc(-c3ccc(O)cc3)cs2)cc1` gave PAFAH1B2 inh 11, RBBP9 inhibitor -1, PAFAH1B3 FP inh 16, PAFAH2 FP inh 1 and pPAFAH FP inh 15.
For Cc1ccc(S(=O)(=O)N2CCN(C(=O)c3ccccc3Cc3ccccc3)CC2)c(C)c1 the results were PAFAH1B2 inh 27*, PAFAH1B3 FP inh -2, PAFAH2 FP inh -1 and pPAFAH FP inh 4.
`O=C(Nc1ccc2c(c1)OCO2)c1cccc(S(=O)(=O)N2CCOCC2)c1` gave PAFAH1B2 inh -2, PAFAH1B3 FP inh 2, PAFAH2 FP inh 2 and pPAFAH FP inh 2.
CN1CCN(CCC=C2c3ccccc3Sc3ccc(S(=O)(=O)N(C)C)cc32)CC1 was read as PAFAH1B2 inh 0, PAFAH1B3 FP inh 3, PAFAH2 FP inh 12 and pPAFAH FP inh 28*.
`COCCCOc1cc(NCc2ccccc2)c2ncn(C(C)C)c2c1` gave PAFAH1B2 inh 8, PAFAH1B3 FP inh 2, PAFAH2 FP inh 2 and pPAFAH FP inh 9.
`O=C1C=C(N2CCOCC2)c2ccccc2C1=O` gave PAFAH1B2 inh 21, PAFAH1B3 FP inh 77*, PAFAH2 FP inh 47* and pPAFAH FP inh 9.
For NC(=O)C1CCCN(C(=O)c2ccc3oc(Cc4ccc(Cl)cc4)nc3c2)C1 (stereo unspecified) the results were PAFAH1B2 inh 11, PAFAH1B3 FP inh 2, PAFAH2 FP inh 9 and pPAFAH FP inh -2.
Screening Oc1[nH]c2ccccc2c1N=Nc1ccccc1Cl returned PAFAH1B2 inh 2, PAFAH1B3 FP inh 9 and PAFAH2 FP inh -4.
Screening Cc1c2ccccc2cc[n+]1CCCS(=O)(=O)[O-] returned PAFAH1B2 inh -4, RBBP9 inhibitor -1, PAFAH1B3 FP inh 6, PAFAH2 FP inh -6 and pPAFAH FP inh 3.
`S=C(NCCc1ccc(Cl)cc1)NC1CCCC1` gave PAFAH1B2 inh 27*, RBBP9 inhibitor -5, PAFAH1B3 FP inh 0, PAFAH2 FP inh 0 and pPAFAH FP inh 6.
`COc1ccc(NS(=O)(=O)c2cccc(C(=O)NCC3(N(C)C)CCCCC3)c2)cc1` gave PAFAH1B2 inh -5, PAFAH1B3 FP inh 6, PAFAH2 FP inh -5 and pPAFAH FP inh 30*.
CCCOc1ccc(C(=O)Nc2ccc(S(=O)(=O)Nc3onc(C)c3C)cc2)cc1 was read as PAFAH1B2 inh 7, RBBP9 inhibitor -11, PAFAH1B3 FP inh 18, PAFAH2 FP inh -3 and pPAFAH FP inh 30*.
NC(=O)c1cc(N)ccc1N1CCCC1 was read as PAFAH1B2 inh -2, RBBP9 inhibitor 6, PAFAH1B3 FP inh 7, PAFAH2 FP inh -5 and pPAFAH FP inh 4.
O=C(CNCc1ccccc1)NC1C2CC3CC(C2)CC1C3 (stereo unspecified) was read as PAFAH1B2 inh 6, PAFAH1B3 FP inh 3, PAFAH2 FP inh -1 and pPAFAH FP inh 3.
`Cc1ccc(C(=O)OCC(=O)N2c3ccccc3NC(=O)C2(C)C)cc1S(=O)(=O)N1CCCCC1` gave PAFAH1B2 inh 27*, PAFAH1B3 FP inh 8, PAFAH2 FP inh 8 and pPAFAH FP inh 4.
`Cc1cccc(OCc2nnc(SC(C)C(=O)Nc3ccc(N4CCOCC4)cc3)o2)c1` (stereo unspecified) gave PAFAH1B2 inh 1, PAFAH1B3 FP inh 4, PAFAH2 FP inh -11 and pPAFAH FP inh 7.
COc1ccc(NC(=O)c2ccc(NC3=NC4CS(=O)(=O)CC4S3)cc2)cc1 (stereo unspecified) was read as PAFAH1B2 inh 3, PAFAH1B3 FP inh 7, PAFAH2 FP inh -5 and pPAFAH FP inh 4.
Screening CCn1c(=O)c(C(=O)NCc2ccccc2)c(O)c2ccccc21 returned PAFAH1B2 inh 2, PAFAH1B3 FP inh 8, PAFAH2 FP inh -3 and pPAFAH FP inh 5.
Screening N#CCOC(=O)c1sccc1-n1cccc1 returned PAFAH1B2 inh 11, RBBP9 inhibitor 1, PAFAH1B3 FP inh 10, PAFAH2 FP inh -14 and pPAFAH FP inh -2.
For N=c1c(S(=O)(=O)c2ccccc2)cc2c(=O)n3ccccc3nc2n1Cc1ccco1 the results were PAFAH1B2 inh 2, RBBP9 inhibitor -16, PAFAH1B3 FP inh 3, PAFAH2 FP inh 29 and pPAFAH FP inh 26*.
`CCOc1ccc(OCCCC(=O)N2CCN(S(=O)(=O)c3ccc(Cl)cc3)CC2)cc1` gave PAFAH1B2 inh 6, PAFAH1B3 FP inh 5, PAFAH2 FP inh 10 and pPAFAH FP inh 2.
CN1OC(COC(=O)c2ccc(Cl)cc2Cl)CC1c1ccccc1 (stereo unspecified) was read as PAFAH1B2 inh 3, RBBP9 inhibitor 0, PAFAH1B3 FP inh -3, PAFAH2 FP inh 7 and pPAFAH FP inh 26*.
For Cc1nc2c(C(=O)NCCc3ccccc3Cl)c[nH]n2c(=O)c1Cl the results were PAFAH1B2 inh 11, RBBP9 inhibitor 1, PAFAH1B3 FP inh 7, PAFAH2 FP inh 13 and pPAFAH FP inh 25*.
Screening O=C(N/N=C/c1cccc(O)c1)c1ccc(NC(=O)C2CCCCC2)cc1 returned PAFAH1B2 inh -15, PAFAH1B3 FP inh -1 and PAFAH2 FP inh -12.

Screening results as filed in PubChem.
